# In the library only some 3.2% were active in any assay of this set; here they are far more common.
# Mcl1-Noxa inh = Mcl-1/Noxa binding inhibitors, primary screen, biochemical, TR-FRET, 1536-well. TR-FRET Mcl-1/Noxa peptide binding, 2 h. AID 1022, 2008. 220,000 tested, 1.5% active. inhibition, % at 21.7 µM;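 active = compounds that cut the protein-peptide binding signal by more than 50% relative to plate controls in a single-dose test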;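 note: His-tagged Mcl-1 with rhodamine Noxa BH3 peptide and terbium anti-His antibody; 0% = Mcl-1 plus Noxa peptide wells and 100% = peptide-only wells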
# Hck-Nef inh = inhibitors of Nef-activated human Hck kinase, primary screen, biochemical, Z-Lyte FRET, 384-well, Hck-YEEI; Tyrosine-protein kinase HCK (Homo sapiens), P08631; Recombinant Hck-YEEI plus Nef, Z-Lyte FRET kinase assay; inhibition, % at 20 µM; 220,000 tested, 0.68% active;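 active = Hck-Nef kinase inhibition above about 50%, limit read from the data; inactive = inhibition below that limit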;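 note: 0% = DMSO with Hck plus Nef and 100% = Hck alone without Nef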
# Target sequence (P08631 whole entry, looked up): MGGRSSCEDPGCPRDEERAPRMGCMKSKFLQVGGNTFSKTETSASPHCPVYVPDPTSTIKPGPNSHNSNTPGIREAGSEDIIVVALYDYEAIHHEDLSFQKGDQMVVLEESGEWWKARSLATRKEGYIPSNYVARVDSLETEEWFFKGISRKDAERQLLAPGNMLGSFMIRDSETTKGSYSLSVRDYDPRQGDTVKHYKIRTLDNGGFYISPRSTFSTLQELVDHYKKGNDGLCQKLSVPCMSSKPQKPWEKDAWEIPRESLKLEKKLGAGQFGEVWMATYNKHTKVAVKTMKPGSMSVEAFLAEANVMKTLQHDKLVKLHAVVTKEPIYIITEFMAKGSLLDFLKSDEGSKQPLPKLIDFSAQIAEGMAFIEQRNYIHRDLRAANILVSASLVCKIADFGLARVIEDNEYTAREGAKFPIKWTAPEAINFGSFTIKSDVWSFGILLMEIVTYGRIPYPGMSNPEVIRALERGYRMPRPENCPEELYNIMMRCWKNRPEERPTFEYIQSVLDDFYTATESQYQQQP
# 14-3-3 Bad inh = inhibitors of 14-3-3 zeta/Bad binding, primary screen, biochemical, TR-FRET, bovine 14-3-3 zeta; inhibition, % at 21.7 µM; 14-3-3 protein zeta/delta (Bos taurus), P63103; TR-FRET 14-3-3zeta/Dy647-pBad peptide displacement, 1 h; 220,000 tested, 0.71% active;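 active = inhibition above about 70%, limit read from the data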;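 note: 0% = full 14-3-3 plus peptide FRET controls and 100% = background without 14-3-3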
# Bim-Mcl-1 = inhibitors of Bim peptide binding to Mcl-1, primary screen, biochemical, bead-based flow cytometry, multiplex; Induced myeloid leukemia cell differentiation protein Mcl-1 (Homo sapiens), Q07820; Bim peptide-Mcl-1 binding; inhibition, % at 10 µM; 190,000 tested, 0.1% active; AID 1009, 2008; in the data active = inhibition above about 40%;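 note: 0% = no compound tracer wells and 100% = peptide blocker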
# Mcl1-Bid inh = Mcl-1/Bid binding inhibitors, primary screen, biochemical, TR-FRET, 1536-well; 220,000 tested, 0.97% active; TR-FRET Mcl-1/Bid-Dy647 peptide binding; inhibition, % at 21.7 µM; Induced myeloid leukemia cell differentiation protein Mcl-1 (Homo sapiens), Q07820;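 active = compounds that cut the binding signal by more than half at the single screening dose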;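 note: His-tagged Mcl-1 with europium anti-His antibody binding Bid BH3 peptide; 0% = Mcl-1 plus peptide wells and 100% = peptide-only wells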
# Biofilm kill mix = clotrimazole potentiators killing C. albicans biofilm, primary screen, 4-compound mixtures | inhibition, % at 7.6 µM | C. albicans biofilm persisters + clotrimazole, fluorescence viability; primary screen in compound mixtures of four per well | 120,000 tested, 0.02% active;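 active = inhibition above 30.3% in the primary screen of four-compound pools, then above 30% when the compound was retested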;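 note: compounds exposed to preformed 24 h biofilms for 48 h; 0% = untreated biofilm control and 100% = clotrimazole plus chlorhexidine kill blank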
#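 Probe or stimulus – Clotrimazole 50 µg/mL co-treatment · System – C. albicans biofilms · Schedule – 24 h biofilm formation, then 48 h compound exposure, 37 °C · Evaluation – percent inhibition of biofilm viability · Technique – 2-h Alamar Blue fluorescence, 535/590 nm excitation/emission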
# Hck-Nef confirm = retest of Hck:Nef kinase inhibitor hits, confirmation, biochemical, Z-Lyte FRET, 384-well, p-Tyr peptide counterscreen; shares compounds with Hck-Nef inh; Recombinant Hck-YEEI:Nef, Z-Lyte FRET kinase assay; calls only at 10 µM; 1,300 tested, 28% active;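 active = average inhibition of at least 50%, with Z-scores no higher than 3 in both the phospho-tyrosine peptide and fluorescence counterscreens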
# Numbers without * were called inactive; i = inactive; . = no result shown; + = active, no number.
SMILES,Mcl1-Noxa inh,Hck-Nef inh,14-3-3 Bad inh,Bim-Mcl-1,Mcl1-Bid inh,Biofilm kill mix,Hck-Nef confirm
O=C(CCSc1ccc(Cl)cc1)Nc1cccnc1,23,-2,-9,1,-4,18,.
Cc1ccc(S(=O)(=O)N2CCC(C(=O)C3C(=O)CC(C)(C)CC3=O)CC2)cc1,15,15,-4,-1,-14,4,.
Cc1ccc(S(=O)(=O)C(C#N)c2nc3ccccc3nc2OCCO)cc1 (stereo not drawn),35,5,0,-1,-15,12,.
Cc1c(Cl)c(=O)oc2cc(OC(C)C)ccc12,11,4,-14,-6,3,14,.
COc1ccc(C(=O)CSc2nnc(-c3ccco3)c(-c3ccco3)n2)cc1,90*,85*,29,1,54*,12,i
COc1ccc(/C=C(\C#N)C(=O)Nc2ccc3[nH]c(=O)[nH]c3c2)cc1,46,71*,9,.,-61,14,i
Cc1ccc(S(=O)(=O)Nc2cccc(CP(=O)(c3ccccc3)c3ccccc3)c2)cc1,-9,0,-1,.,-11,24,.
C=CCN=c1scc(-c2ccco2)n1/N=C/c1ccc(O)c(O)c1O,84*,56*,17,.,-94,1,i
O=C(Cn1c(O)c(/C=C2\C=Nc3ccc(Br)cc32)sc1=O)N1CCCC1,-7,76*,5,-6,-5,.,i
O=C(O)c1ccccc1N/N=C/c1c(Sc2nnnn2-c2ccccc2)nc2ccccn2c1=O,78*,-135,68,.,-24,29,.
CCc1cc(C(=O)O)c(NC(=O)c2cc(OC)c(OC)c(OC)c2)s1,10,-6,-8,1,-22,-2,.
Cn1cnc2c(N/N=C/c3cccs3)ncnc21,16,68*,-4,.,-4,7,+
O=CNn1cnc2c(oc3nc(-c4ccccc4)cc(-c4ccco4)c32)c1=O,40,55*,0,4,-29,3,i
O=Cc1cn(CC(=O)N2CCCCC2)c2ccccc12,-2,4,-1,-1,-19,12,.
COc1ccc(C(=O)Nc2cccc(C)c2)cc1S(=O)(=O)N1CCOCC1,3,6,-7,0,76*,.,.
CCOC(=O)c1c(C)[nH]c(C(=O)OCC(=O)N2CCc3ccccc32)c1C,-4,92*,44,3,31,.,i
CCN1CCCc2cc(CN(CCN3CCOCC3)C(=S)Nc3cc(F)cc(F)c3)ccc21,60*,55*,-6,-1,-100,22,i
COc1cc(/C=C(/C#N)c2nc3ccccc3c(=O)[nH]2)ccc1O,42,-7,14,-2,70*,15,.
COc1ccc(-n2c3c(c(=O)[nH]c2=O)C(NC(C)=O)(C(F)(F)F)C(=O)N3)cc1 (stereo not drawn),15,12,-3,0,-11,15,.
CCCCn1c(SCC(=O)c2ccc3c(c2)NC(=O)CO3)nc2cc(S(N)(=O)=O)ccc21,49,-9,-13,-4,-39,0,.
Nc1c(C(=O)NCCc2ccccc2)nnn1Cc1ccc(Br)cc1F,0,22,-10,-4,-5,15,.
CC1CCCCC1NC(=O)CO/N=C/c1ccccc1OC(F)F (stereo not drawn),4,5,-6,-2,-2,15,.
COc1ccc(C(=O)Nc2cccc(NC(C)=O)c2)cc1OC,-8,-3,-1,-4,-4,9,.

# Assay outcomes as filed in PubChem.
